According to ChEMBL document CHEMBL5390313, “Highly Potent Peptide Therapeutics To Prevent Protein Aggregation in Huntington's Disease” (ACS Med Chem Lett, 2023):
Calls of active or inactive are those of the source. The rule behind the calls is not given here.

Columns and labels:
[1] = system: Huntingtin (Homo sapiens), P42858 [UNDEFINED MUTATION]; assay: Inhibition of TEV protease-induced 6His-GST tagged huntingtin polyQ 46 mutant (unknown origin) aggregation assessed as decrease in fibril length at 10 uM incubated for 24 hrs by AFM imaging analysis relative to control; parameters: scale not given: the % may be the effect or the level left
In short: (§1)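 AFM imaging of Htt fibrils grown for 2 h after TEV cleavage in TEV cleavage buffer (pH 8.0). Peptide was then added, defining t = 0 h. Fibril length was measured at 0, 4, 8 and 24 h and reported as the mean length of 100 fibrils with standard deviation at each time point.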

[2] = system: Huntingtin (Homo sapiens), P42858 [UNDEFINED MUTATION]; assay: Inhibition of TEV protease-induced 6His-GST tagged huntingtin polyQ 103 mutant (unknown origin) aggregation assessed as decrease in fibril clustering at 10 uM measured after 24 hrs by AFM imaging analysis
In short: (§2)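 AFM imaging of Htt aggregates after TEV cleavage. Fibrils were allowed to grow for 2 h, then peptide or nothing (control) was added, defining t = 0 h. Images were taken over 0–24 h and scored for spherical oligomers, individual fibrils, branching and aggregate clusters.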

[3] = system: Huntingtin (Homo sapiens), P42858 [UNDEFINED MUTATION]; assay: (§3) Inhibition of TEV protease-induced 6His-GST tagged wildtype huntingtin polyQ 25 (unknown origin) aggregation expressed in Escherichia coli BL21(DE3) assessed as relative fluorescence unit at 1:1 molar ratio incubated for 16 hrs by ThT fluorescence based spectrophotometer analysis (reference value: 666 a.u.)
In short: (§4)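 Aggregation started by TEV protease addition, with ThT readings beginning right after cleavage. Peptide added equimolar (1:1) to each Htt protein. Fluorescence was followed at 37 °C for at least 16 h, with excitation at 438 nm and emission at 495 nm. The end-point value at 16 h is averaged over triplicates.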

[4] = system: Huntingtin (Homo sapiens), P42858 [UNDEFINED MUTATION]; assay: Inhibition of TEV protease-induced 6His-GST tagged huntingtin polyQ 103 mutant (unknown origin) aggregation assessed as decrease in fibril branching at 10 uM measured after 4 to 24 hrs by AFM imaging analysis; details: time 4-24 hrs; in short: as §2
[5] = system: Huntingtin (Homo sapiens), P42858 [UNDEFINED MUTATION]; assay: Inhibition of TEV protease-induced 6His-GST tagged huntingtin polyQ 103 mutant (unknown origin) aggregation assessed as isolated fibrils at 10 uM measured after 4 to 8 hrs by AFM imaging analysis; details: time 4-8 hrs
[6] = system: Huntingtin (Homo sapiens), P42858 [UNDEFINED MUTATION]; assay: as §3, with “tagged” for “tagged wildtype”, “103 mutant” for “25”, “1235” for “666”; in short: as §4
[7] = system: Huntingtin (Homo sapiens), P42858 [UNDEFINED MUTATION]; assay: Inhibition of TEV protease-induced 6His-GST tagged huntingtin polyQ 103 mutant (unknown origin) aggregation assessed as reduction of spherical oligomers at 10 uM measured immediately by AFM imaging analysis; in short: as §2
[8] = system: Huntingtin (Homo sapiens), P42858 [UNDEFINED MUTATION]; assay: Inhibition of TEV protease-induced 6His-GST tagged huntingtin polyQ 103 mutant (unknown origin) aggregation assessed as decrease in individual fibers at 10 uM measured after 2 to 24 hrs by AFM imaging analysis; details: time 2-24 hrs; in short: as §2
[9] = system: Huntingtin (Homo sapiens), P42858 [UNDEFINED MUTATION]; assay: as §3, with “tagged” for “tagged wildtype”, “46 mutant” for “25”, “692” for “666”; in short: as §4
[10] = system: Huntingtin (Homo sapiens), P42858 [UNDEFINED MUTATION]; assay: Inhibition of TEV protease-induced 6His-GST tagged huntingtin polyQ 46 mutant (unknown origin) aggregation assessed as decrease in fibril length at 10 uM measured after 2 to 12 hrs by AFM imaging analysis; details: time 2-12 hrs
[11] = system: Huntingtin (Homo sapiens), P42858 [UNDEFINED MUTATION]; assay: Inhibition of TEV protease-induced 6His-GST tagged wildtype huntingtin polyQ 25 (unknown origin) aggregation assessed as decrease in individual fibers at 10 uM measured after 2 to 24 hrs by AFM imaging analysis; details: time 2-24 hrs; in short: as §2
[12] = system: Huntingtin (Homo sapiens), P42858 [UNDEFINED MUTATION]; assay: Inhibition of TEV protease-induced 6His-GST tagged wildtype huntingtin polyQ 25 (unknown origin) aggregation assessed as decrease in fibril length at 10 uM incubated for 24 hrs by AFM imaging analysis relative to control; parameters: scale not given: the % may be the effect or the level left; in short: as §1
[13] = system: Huntingtin (Homo sapiens), P42858 [UNDEFINED MUTATION]; assay: Inhibition of TEV protease-induced 6His-GST tagged huntingtin polyQ 103 mutant (unknown origin) aggregation assessed as reduction in individual fibrils at 10 uM measured immediately by AFM imaging analysis; in short: as §2
[14] = system: Huntingtin (Homo sapiens), P42858 [UNDEFINED MUTATION]; assay: Inhibition of TEV protease-induced 6His-GST tagged huntingtin polyQ 103 mutant (unknown origin) aggregation assessed as decrease in fibril length at 10 uM incubated for 24 hrs by AFM imaging analysis relative to control; parameters: scale not given: the % may be the effect or the level left; in short: as §1
[15] = system: Huntingtin (Homo sapiens), P42858 [UNDEFINED MUTATION]; assay: Inhibition of TEV protease-induced 6His-GST tagged huntingtin polyQ 46 mutant (unknown origin) aggregation assessed as reduction of spherical oligomers at 10 uM measured immediately by AFM imaging analysis; in short: as §2
[16] = system: Huntingtin (Homo sapiens), P42858 [UNDEFINED MUTATION]; assay: Inhibition of TEV protease-induced 6His-GST tagged wildtype huntingtin polyQ 25 (unknown origin) aggregation assessed as reduction of spherical oligomers at 10 uM measured immediately by AFM imaging analysis
[17] = system: Huntingtin (Homo sapiens), P42858 [UNDEFINED MUTATION]; assay: Inhibition of TEV protease-induced 6His-GST tagged huntingtin polyQ 46 mutant (unknown origin) aggregation assessed as decrease in individual fibers at 10 uM measured after 2 to 24 hrs by AFM imaging analysis; details: time 2-24 hrs; in short: as §2
[18] = system: Huntingtin (Homo sapiens), P42858 [UNDEFINED MUTATION]; assay: Inhibition of TEV protease-induced 6His-GST tagged huntingtin polyQ 103 mutant (unknown origin) aggregation assessed as decrease in fibril length at 10 uM measured after 2 to 12 hrs by AFM imaging analysis; details: time 2-12 hrs

Chain of Huntingtin (Homo sapiens), P42858 [UNDEFINED MUTATION] (P42858 whole entry, looked up, change not shown): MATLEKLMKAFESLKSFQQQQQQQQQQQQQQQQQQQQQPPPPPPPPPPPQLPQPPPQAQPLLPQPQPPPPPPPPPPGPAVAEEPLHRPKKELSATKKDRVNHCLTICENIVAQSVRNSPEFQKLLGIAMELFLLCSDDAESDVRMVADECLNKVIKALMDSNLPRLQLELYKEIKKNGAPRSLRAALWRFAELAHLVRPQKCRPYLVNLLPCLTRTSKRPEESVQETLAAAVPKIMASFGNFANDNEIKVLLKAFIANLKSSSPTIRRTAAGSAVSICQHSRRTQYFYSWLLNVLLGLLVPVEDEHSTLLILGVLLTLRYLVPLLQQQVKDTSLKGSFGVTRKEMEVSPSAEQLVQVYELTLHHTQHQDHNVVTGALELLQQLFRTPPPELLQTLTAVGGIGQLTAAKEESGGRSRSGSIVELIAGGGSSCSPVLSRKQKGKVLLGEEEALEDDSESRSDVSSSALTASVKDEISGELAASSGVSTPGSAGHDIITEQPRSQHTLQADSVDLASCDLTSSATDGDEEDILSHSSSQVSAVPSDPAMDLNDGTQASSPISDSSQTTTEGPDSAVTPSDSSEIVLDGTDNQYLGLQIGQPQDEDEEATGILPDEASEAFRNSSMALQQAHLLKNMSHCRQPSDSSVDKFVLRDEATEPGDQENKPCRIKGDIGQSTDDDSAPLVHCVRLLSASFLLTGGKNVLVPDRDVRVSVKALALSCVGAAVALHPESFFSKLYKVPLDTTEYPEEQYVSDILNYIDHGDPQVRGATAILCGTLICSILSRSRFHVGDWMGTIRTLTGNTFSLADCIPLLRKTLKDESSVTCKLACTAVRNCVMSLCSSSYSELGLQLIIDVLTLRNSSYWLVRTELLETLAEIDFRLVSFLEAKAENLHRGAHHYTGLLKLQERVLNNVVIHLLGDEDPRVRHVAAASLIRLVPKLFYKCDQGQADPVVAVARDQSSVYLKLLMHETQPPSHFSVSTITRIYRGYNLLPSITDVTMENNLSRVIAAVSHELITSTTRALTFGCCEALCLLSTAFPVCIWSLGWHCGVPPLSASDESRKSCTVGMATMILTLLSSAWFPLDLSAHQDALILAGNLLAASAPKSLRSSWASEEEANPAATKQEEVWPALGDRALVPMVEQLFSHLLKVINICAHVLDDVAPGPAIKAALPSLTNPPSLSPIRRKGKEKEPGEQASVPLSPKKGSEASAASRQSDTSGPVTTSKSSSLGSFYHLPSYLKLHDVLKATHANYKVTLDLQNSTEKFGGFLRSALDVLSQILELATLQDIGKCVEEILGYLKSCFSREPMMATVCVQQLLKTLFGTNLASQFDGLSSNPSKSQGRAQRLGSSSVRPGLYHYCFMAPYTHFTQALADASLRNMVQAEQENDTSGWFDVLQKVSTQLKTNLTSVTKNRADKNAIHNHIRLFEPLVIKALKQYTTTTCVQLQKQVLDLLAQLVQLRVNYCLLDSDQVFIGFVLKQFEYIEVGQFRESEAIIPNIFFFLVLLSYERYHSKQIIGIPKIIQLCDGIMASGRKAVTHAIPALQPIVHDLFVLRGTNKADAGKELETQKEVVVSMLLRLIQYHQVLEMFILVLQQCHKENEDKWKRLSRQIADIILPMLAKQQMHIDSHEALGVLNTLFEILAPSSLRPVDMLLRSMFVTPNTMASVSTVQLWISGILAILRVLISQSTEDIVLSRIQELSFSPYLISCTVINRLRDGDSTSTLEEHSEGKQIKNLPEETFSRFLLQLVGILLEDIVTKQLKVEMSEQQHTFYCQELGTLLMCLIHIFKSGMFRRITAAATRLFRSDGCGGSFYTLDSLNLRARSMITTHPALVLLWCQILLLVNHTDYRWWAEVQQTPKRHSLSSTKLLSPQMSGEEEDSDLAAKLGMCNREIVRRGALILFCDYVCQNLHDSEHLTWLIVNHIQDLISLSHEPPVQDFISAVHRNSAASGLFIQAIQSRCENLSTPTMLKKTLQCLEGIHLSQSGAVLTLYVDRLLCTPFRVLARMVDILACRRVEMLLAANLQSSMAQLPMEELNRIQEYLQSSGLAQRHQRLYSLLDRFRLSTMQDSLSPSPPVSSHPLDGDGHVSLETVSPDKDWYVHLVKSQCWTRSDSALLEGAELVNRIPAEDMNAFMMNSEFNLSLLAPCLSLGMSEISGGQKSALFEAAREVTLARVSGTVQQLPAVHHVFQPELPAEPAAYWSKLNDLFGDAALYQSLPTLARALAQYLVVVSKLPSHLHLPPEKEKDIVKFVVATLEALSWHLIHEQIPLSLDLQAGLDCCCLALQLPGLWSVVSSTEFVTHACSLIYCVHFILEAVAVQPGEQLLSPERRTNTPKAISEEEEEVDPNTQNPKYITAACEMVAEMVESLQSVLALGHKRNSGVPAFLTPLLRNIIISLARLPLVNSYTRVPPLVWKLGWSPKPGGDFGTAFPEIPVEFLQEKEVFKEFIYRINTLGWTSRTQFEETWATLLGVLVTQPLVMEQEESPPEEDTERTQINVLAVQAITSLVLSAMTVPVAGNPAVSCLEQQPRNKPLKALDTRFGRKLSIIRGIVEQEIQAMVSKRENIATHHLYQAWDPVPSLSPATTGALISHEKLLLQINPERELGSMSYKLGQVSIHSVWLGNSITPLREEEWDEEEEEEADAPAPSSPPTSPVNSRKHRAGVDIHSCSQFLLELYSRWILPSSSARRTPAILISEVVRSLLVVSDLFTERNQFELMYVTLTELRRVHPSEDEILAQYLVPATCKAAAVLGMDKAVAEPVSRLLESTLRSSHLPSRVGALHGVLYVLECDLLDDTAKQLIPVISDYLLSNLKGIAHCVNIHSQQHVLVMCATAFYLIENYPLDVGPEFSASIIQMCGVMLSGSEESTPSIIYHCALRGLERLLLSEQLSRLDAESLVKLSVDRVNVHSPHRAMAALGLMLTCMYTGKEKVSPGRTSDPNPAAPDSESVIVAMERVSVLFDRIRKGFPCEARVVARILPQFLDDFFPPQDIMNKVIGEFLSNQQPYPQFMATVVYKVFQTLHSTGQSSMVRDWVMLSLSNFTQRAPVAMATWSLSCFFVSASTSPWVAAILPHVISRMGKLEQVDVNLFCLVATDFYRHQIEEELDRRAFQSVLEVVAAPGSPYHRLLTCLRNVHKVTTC

Activity [1] [%]	inhibition [2]	RFU [3] [a.u.]	inhibition [4]	inhibition [5]	RFU [6] [a.u.]	inhibition [7]	inhibition [8]	RFU [9] [a.u.]	inhibition [10]	inhibition [11]	Activity [12] [%]	inhibition [13]	Activity [14] [%]	inhibition [15]	inhibition [16]	inhibition [17]	inhibition [18]	Compound
17.6	Active	459	Active	Active	433	inactive	Active	500	Active	Active	38.3	inactive	22.7	inactive	inactive	Active	Active	CSCC[C@H](NC(=O)[C@H](CO)NC(=O)[C@H](Cc1c[nH]cn1)NC(=O)[C@H](CC(C)C)NC(=O)CNC(=O)[C@@H](N)Cc1c[nH]cn1)C(=O)N[C@@H](Cc1c[nH]cn1)C(=O)N[C@@H](CC(N)=O)C(=O)N[C@@H](CCCCN)C(=O)N[C@@H](CC(C)C)C(=O)N[C@@H](CC(C)C)C(=O)N[C@@H](CCC(N)=O)C(=O)N[C@H](C(=O)O)[C@@H](C)O
17.3	Active	552	Active	Active	431	inactive	Active	634	Active	Active	25.6	inactive	28	inactive	inactive	Active	Active	CSCC[C@H](NC(=O)[C@@H](N)Cc1c[nH]c2ccccc12)C(=O)N[C@@H](Cc1ccccc1)C(=O)N1CCC[C@H]1C(=O)N[C@@H](CO)C(=O)N[C@@H](CC(C)C)C(=O)N[C@@H](CCCCN)C(=O)N[C@@H](CC(C)C)C(=O)N[C@@H](CC(C)C)C(=O)N[C@@H](CC(=O)O)C(=O)N[C@@H](Cc1ccc(O)cc1)C(=O)N[C@@H](Cc1c[nH]cn1)C(=O)O
24.9	Active	424	Active	Active	564	inactive	Active	357	Active	Active	42.9	inactive	36.7	inactive	inactive	Active	Active	CC(C)C[C@H](NC(=O)CNC(=O)[C@H](CC(C)C)NC(=O)[C@H](CO)NC(=O)[C@H](CC(N)=O)NC(=O)[C@H](C)NC(=O)CNC(=O)[C@H](Cc1c[nH]cn1)NC(=O)[C@@H](N)Cc1c[nH]cn1)C(=O)N[C@H](C(=O)N[C@@H](CCC(N)=O)C(=O)N[C@@H](CO)C(=O)O)C(C)C
